From ChEMBL document CHEMBL4732028, “Structural modifications that increase gut restriction of bile acid derivatives” (RSC Med Chem, 2021)
Calls of active or inactive are those of the source. The rule behind the calls is not given here.

Key:
[1] = biological target: T1, G-protein coupled bile acid receptor 1 (Homo sapiens, UniProt Q8TDU6); assay: Agonist activity at recombinant human TGR5 expressed in CHO cells assessed as increase in cAMP accumulation after 30 mins by TR-FRET assay; type: functional, cell-based
T1 sequence (Q8TDU6 whole entry): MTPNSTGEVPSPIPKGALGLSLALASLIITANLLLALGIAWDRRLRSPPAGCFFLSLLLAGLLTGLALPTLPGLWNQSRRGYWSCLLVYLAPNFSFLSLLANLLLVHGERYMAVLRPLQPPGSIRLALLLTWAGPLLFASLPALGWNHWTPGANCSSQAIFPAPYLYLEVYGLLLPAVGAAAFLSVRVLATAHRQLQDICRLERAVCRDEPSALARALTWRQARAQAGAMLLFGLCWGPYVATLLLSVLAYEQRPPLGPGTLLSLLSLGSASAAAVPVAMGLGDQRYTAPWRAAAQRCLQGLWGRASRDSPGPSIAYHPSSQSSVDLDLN

Clostridioides difficile [2] = assay: Inhibition of TCA-induced Clostridioides difficile RPRE2 spore germination at 50 uM measured once every minute for 20 mins by microplate reader analysis; type: functional
Procedure, shortened: (§1)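 Germination of C. difficile spores was induced with 2000 μM taurocholate (TCA), and test compound was added to inhibit it.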

[3] = Apparent permeability of the compound across apical to basolateral side in human Caco-2 cells; type: ADME, cell-based
[4] = Drug recovery in C57BL/6 mouse feces at 5 mg/kg, po measured after 24 hrs by LC-MS/MS analysis; type: ADME, organism-based; conditions: read-out: Drug recovery
[5] = Apparent permeability of the compound across basolateral to apical side in human Caco-2 cells; type: ADME, cell-based
[6] = AUC in C57BL/6 mouse at 5 mg/kg, po measured up to 120 mins by LC-MS/MS analysis; type: ADME, organism-based; parameters: route oral, dose 5 mg/kg, time <=120; conditions: in vivo
Clostridioides difficile [7] = assay: Inhibition of TCA-induced Clostridioides difficile RPRE2 spore germination at 200 uM measured once every minute for 20 mins by microplate reader analysis; type: functional; procedure, shortened: as §1
[8] = biological target: T2, Bile acid receptor (Homo sapiens) (UniProt Q96RI1); assay: Agonist activity at FXR (unknown origin)
T2 sequence (whole entry): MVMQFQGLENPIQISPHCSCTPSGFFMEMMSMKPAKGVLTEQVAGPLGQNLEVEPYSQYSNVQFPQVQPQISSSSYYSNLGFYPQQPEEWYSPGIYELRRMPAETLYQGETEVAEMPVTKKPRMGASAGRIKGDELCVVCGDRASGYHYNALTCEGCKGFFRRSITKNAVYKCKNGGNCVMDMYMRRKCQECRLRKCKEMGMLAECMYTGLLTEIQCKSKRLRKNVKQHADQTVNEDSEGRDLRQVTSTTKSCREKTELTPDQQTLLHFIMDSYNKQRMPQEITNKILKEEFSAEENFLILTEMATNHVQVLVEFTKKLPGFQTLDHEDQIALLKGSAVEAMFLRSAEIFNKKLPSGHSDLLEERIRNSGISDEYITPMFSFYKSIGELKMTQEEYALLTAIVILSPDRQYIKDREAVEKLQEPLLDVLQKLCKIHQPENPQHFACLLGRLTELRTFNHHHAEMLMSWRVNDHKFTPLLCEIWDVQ

HEK293 = assay: Cytotoxicity against human HEK293 cells at 10 uM; type: cell-based; conditions: hek293, 10 µM
[9] = biological target: T3, Vitamin D3 receptor (Homo sapiens) (UniProt P11473); assay: Agonist activity at VDR (unknown origin)
T3 sequence (whole entry): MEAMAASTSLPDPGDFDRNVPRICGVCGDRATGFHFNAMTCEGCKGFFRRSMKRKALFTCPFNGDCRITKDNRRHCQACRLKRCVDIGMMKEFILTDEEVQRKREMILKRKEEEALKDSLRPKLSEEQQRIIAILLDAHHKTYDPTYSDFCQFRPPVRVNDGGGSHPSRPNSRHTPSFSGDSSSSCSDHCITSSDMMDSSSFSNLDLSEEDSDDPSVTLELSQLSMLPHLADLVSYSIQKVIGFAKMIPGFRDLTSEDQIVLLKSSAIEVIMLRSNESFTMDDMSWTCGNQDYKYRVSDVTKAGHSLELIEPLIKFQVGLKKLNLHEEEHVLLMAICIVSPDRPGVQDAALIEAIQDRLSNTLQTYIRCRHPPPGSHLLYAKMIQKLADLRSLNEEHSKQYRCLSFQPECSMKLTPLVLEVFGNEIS

In the case of CO[C@@H]1C[C@@H]2C[C@H](O)CC[C@]2(C)[C@H]2CC[C@]3(C)[C@@H]([C@H](C)CCC(=O)N(CCCNC(=O)[C@H](O)[C@@H](O)[C@H](O)[C@H](O)CO)CCCNC(=O)[C@H](O)[C@@H](O)[C@H](O)[C@H](O)CO)CC[C@H]3[C@H]12, the EC50 [1] is reported as 567 nM.

In the case of CO[C@@H]1CC[C@@]2(C)[C@@H](C1)C[C@@H](O)[C@@H]1[C@@H]2CC[C@]2(C)[C@@H]([C@H](C)CCc3nn[nH]n3)CC[C@@H]12, the inhibition (Clostridioides difficile [2]) is reported as “Active”.

With Cc1nnc(CC[C@@H](C)[C@H]2CC[C@H]3[C@@H]4[C@H](O)C[C@@H]5C[C@H](O)CC[C@]5(C)[C@H]4CC[C@]23C)o1 the Papp A→B [3] was 2.6 ×10⁻⁶ cm/s, the dose excreted at 24 h [4] was 0.5% and the Papp B→A [5] was 1.5 ×10⁻⁶ cm/s. For the same compound, the AUC at 2 h [6] was 45800 ng·h/mL.

With CO[C@@H]1CC[C@@]2(C)[C@@H](C1)C[C@H](OS(=O)(=O)[O-])[C@@H]1[C@@H]2CC[C@]2(C)[C@@H]([C@H](C)CCC(=O)N3CCCC3)CC[C@@H]12.[Na+] the inhibition (Clostridioides difficile [2]) was “Active”, the dose excreted at 24 h [4] was 29.1% and the AUC at 2 h [6] was 14300 ng·h/mL.

In the case of CO[C@@H]1C[C@@H]2C[C@H](O)CC[C@]2(C)[C@H]2CC[C@]3(C)[C@@H]([C@H](C)CCC(=O)NC[C@H](O)[C@@H](O)[C@H](O)[C@H](O)CO)CC[C@H]3[C@H]12, the inhibition (Clostridioides difficile [7]) is reported as “inactive”, the EC50 [1] is reported as 33.3 nM and the dose excreted at 24 h [4] is reported as 11.7%. The AUC at 2 h [6] was 1520 ng·h/mL.

CO[C@@H]1CC[C@@]2(C)[C@@H](C1)C[C@H](O)[C@@H]1[C@@H]2CC[C@]2(C)[C@@H]([C@H](C)CCC(=O)N3CCCC3)CC[C@@H]12 showed a dose excreted at 24 h [4] of 3% and an AUC at 2 h [6] of 29600 ng·h/mL.

In the case of CO[C@@H]1C[C@@H]2C[C@H](O)CC[C@]2(C)[C@H]2CC[C@]3(C)[C@@H]([C@H](C)CCc4nnc(C)o4)CC[C@H]3[C@H]12, the Papp A→B [3] is reported as 0.27 ×10⁻⁶ cm/s, the Activity [8] is reported as “inactive” and the dose excreted at 24 h [4] is reported as 7.1%. The Papp B→A [5] was 0.12 ×10⁻⁶ cm/s, the AUC at 2 h [6] was 25700 ng·h/mL and the Activity (HEK293) was “Non-Toxic”. The Activity [9] was “inactive”.

With CO[C@@H]1CC[C@@]2(C)[C@@H](C1)C[C@@H](O)[C@@H]1[C@@H]2CC[C@]2(C)[C@@H]([C@H](C)CCc3nnn[n-]3)CC[C@@H]12.[Na+] the dose excreted at 24 h [4] was 7.7% and the AUC at 2 h [6] was 37700 ng·h/mL.

In the case of CO[C@@H]1CC[C@@]2(C)[C@@H](C1)C[C@@H](OS(=O)(=O)[O-])[C@@H]1[C@@H]2CC[C@]2(C)[C@@H]([C@H](C)CCc3nnn[n-]3)CC[C@@H]12.[Na+].[Na+], the inhibition (Clostridioides difficile [2]) is reported as “Active”, the dose excreted at 24 h [4] is reported as 89.1% and the AUC at 2 h [6] is reported as 4840 ng·h/mL.

In the case of CO[C@@H]1C[C@@H]2C[C@H](O)CC[C@]2(C)[C@H]2CC[C@]3(C)[C@@H]([C@H](C)CCC(=O)N(C)C[C@H](O)[C@@H](O)[C@H](O)[C@H](O)CO)CC[C@H]3[C@H]12, the inhibition (Clostridioides difficile [7]) is reported as “inactive”, the EC50 [1] is reported as 62.3 nM and the dose excreted at 24 h [4] is reported as 39.7%. For the same compound, the AUC at 2 h [6] was 1250 ng·h/mL.

Work on CO[C@@H]1C[C@@H]2C[C@H](O)CC[C@]2(C)[C@H]2CC[C@]3(C)[C@@H]([C@H](C)CCC(=O)O)CC[C@H]3[C@H]12 yielded an EC50 [1] of 76.8 nM.
